Experimental data published in ChEMBL document CHEMBL1121797, “Studies on chiral interactions of 1-(2,5-dimethoxy-4-methylphenyl)-2-aminopropane and the corresponding N-hydroxy metabolites with cytochrome P-450” (J Med Chem, 1981).

How the values were obtained:
[1] = Extent rates of formation of metabolic intermediate Cytochrome P-450 at compound concentration of 30 uM; type: ADME
Procedure, shortened: (§1)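 Rabbit liver microsomes at 2 mg protein/mL with 0.1 mM EDTA, 37 °C, substrate 30 μM. Complex formation started with 0.4 mM NADPH and followed by dual-wavelength absorbance, 457 vs 500 nm. Initial rate is the initial slope, ΔA×10^4 per nmol P-450 per min. Extent is the plateau absorbance. Lag is the time from NADPH addition to first 457-nm chromophore. Triplicate or single runs.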

[2] = Lag time between the addition of compound (30 uM) and the first appearance of chromophore; type: ADME; procedure, shortened: as §1
[3] = Initial rates of formation of metabolic intermediate Cytochrome P-450 with compound concentration of 150 uM; type: ADME
Procedure, shortened: (§2)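 Cross-inhibition in NADPH-supplemented rabbit liver microsomes at 37 °C. Preincubation with amine at 30, 150 or 300 μM while 457-nm complex formation was monitored. Once it plateaued (6–8 min), racemic hydroxylamine was added at 300 μM. Initial rate and plateau extent were read from ΔA457–500 nm vs time, per nmol P-450.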

[4] = Initial rates of formation of metabolic intermediate Cytochrome P-450 with compound concentration of 300 uM; type: ADME; procedure, shortened: as §2
[5] = Initial rates of formation of metabolic intermediate Cytochrome P-450 with compound concentration of 30 uM; type: ADME; procedure, shortened: as §2
[6] = Initial rates of formation of metabolic intermediate Cytochrome P-450 at compound concentration of 30 uM; type: ADME; procedure, shortened: as §1
[7] = biological target: T1, Cytochrome P450 2C19 (Homo sapiens, UniProt P33261); assay: Inhibitory effect in formation of metabolic intermediate complex between Cytochrome P450 and racemic 2 initially, on pre-incubation with Racemic compound 2 (300 uM) at 300 uM; type: ADME, Oryctolagus cuniculus; details: rabbit
T1 sequence (P33261 whole entry): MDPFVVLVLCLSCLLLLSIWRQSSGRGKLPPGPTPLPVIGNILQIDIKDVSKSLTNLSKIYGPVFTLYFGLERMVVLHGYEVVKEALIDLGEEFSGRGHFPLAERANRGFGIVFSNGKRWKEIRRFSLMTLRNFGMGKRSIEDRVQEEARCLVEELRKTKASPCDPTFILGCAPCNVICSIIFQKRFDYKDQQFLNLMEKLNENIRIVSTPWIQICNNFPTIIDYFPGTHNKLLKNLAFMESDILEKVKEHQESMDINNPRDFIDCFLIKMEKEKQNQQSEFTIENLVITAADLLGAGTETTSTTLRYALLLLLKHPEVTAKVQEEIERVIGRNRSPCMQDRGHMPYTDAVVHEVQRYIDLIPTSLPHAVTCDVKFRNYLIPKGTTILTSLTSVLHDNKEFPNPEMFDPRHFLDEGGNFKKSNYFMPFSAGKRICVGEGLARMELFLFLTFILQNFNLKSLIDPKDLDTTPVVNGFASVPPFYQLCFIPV

[8] = biological target: T1, Cytochrome P450 2C19; assay: Inhibitory effect in formation of metabolic intermediate complex between Cytochrome P450 and racemic compound 2 at extent, on pre-incubation with Racemic 2 (300 uM) at 150 uM; type: ADME, Oryctolagus cuniculus; details: rabbit
[9] = biological target: T1, Cytochrome P450 2C19; assay: Inhibitory effect in formation of metabolic intermediate complex between Cytochrome P450 and racemic compound 2 initially, on pre-incubation with compound at 300 uM; type: ADME, Oryctolagus cuniculus; details: rabbit
[10] = biological target: T1, Cytochrome P450 2C19; assay: Inhibitory effect in formation of metabolic intermediate complex between Cytochrome P450 and racemic compound 2 initially, on pre-incubation with compound at 150 uM; type: ADME, Oryctolagus cuniculus; details: rabbit
[11] = biological target: T1, Cytochrome P450 2C19; assay: Inhibitory effect in formation of metabolic intermediate complex between Cytochrome P450 and racemic compound 2 initially, on preincubation with Racemic compound 2 (300 uM) at 150 uM; type: ADME, Oryctolagus cuniculus; details: rabbit; procedure, shortened: as §2
[12] = Initial rates of formation of metabolic intermediate Cytochrome P-450 at compound concentration of 3.75-120 uM; type: ADME
Procedure, shortened: (§3)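 Rabbit liver microsomes at 2 mg protein/mL with 0.1 mM EDTA, 37 °C, NADPH-dependent. Substrate tested at several concentrations. ΔA457–500 nm followed against time. Rate is the initial slope per nmol P-450 per min; extent is the plateau absorbance. Runs disturbed by a transient 450-nm species were discarded.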

[13] = biological target: T1, Cytochrome P450 2C19; assay: Apparent binding affinity constant of compound (10.8-60.0) for Cytochrome P450; type: ADME, Oryctolagus cuniculus; details: read-out: Ks
[14] = biological target: T1, Cytochrome P450 2C19; assay: Inhibitory effect in formation of metabolic intermediate complex between Cytochrome P450 and racemic compound 2 at extent, on preincubation with compound at 150 uM; type: ADME, Oryctolagus cuniculus; details: rabbit
[15] = biological target: T1, Cytochrome P450 2C19; assay: Inhibitory effect in formation of metabolic intermediate complex between Cytochrome P450 and racemic compound 2 initially, on pre-incubation with compound at 30 uM; type: ADME, Oryctolagus cuniculus; details: rabbit
[16] = biological target: T1, Cytochrome P450 2C19; assay: Inhibitory effect in formation of metabolic intermediate complex between Cytochrome P450 and racemic compound 2 at extent, on pre-incubation with compound at 300 uM; type: ADME, Oryctolagus cuniculus; details: rabbit
[17] = Extent rates of formation of metabolic intermediate Cytochrome P-450 at compound concentration of 3.75-120 uM; type: ADME; procedure, shortened: as §3
[18] = biological target: T1, Cytochrome P450 2C19; assay: Inhibitory effect in formation of metabolic intermediate complex between Cytochrome P450 and racemic compound 2 at extent, on pre-incubation with Racemic 2 (300 uM) at 300 uM; type: ADME, Oryctolagus cuniculus; details: rabbit
[19] = biological target: T1, Cytochrome P450 2C19; assay: Inhibitory effect in formation of metabolic intermediate complex between Cytochrome P450 and racemic compound 2 at extent, on pre-incubation with compound at 30 uM; type: ADME, Oryctolagus cuniculus; details: rabbit
[20] = biological target: T1, Cytochrome P450 2C19; assay: Inhibitory effect in formation of metabolic intermediate complex between Cytochrome P450 and racemic 2 at extent, on preincubation with Racemic compound 2 (300 uM) at 30 uM; type: ADME, Oryctolagus cuniculus; details: rabbit; procedure, shortened: as §2

Structure (SMILES) | Extent [1] | Lag time [2] | Rate [3] | Rate [4] | Rate [5] | Rate [6] | Rate [7] | Extent [8] | Rate [9] | Rate [10] | Rate [11] | Rate [12] | Kd [13] | Extent [14] | Rate [15] | Extent [16] | Extent [17] | Extent [18] | Extent [19] | Extent [20]
COc1cc(C[C@@H](C)N)c(OC)cc1C.COc1cc(C[C@H](C)N)c(OC)cc1C | 30 | 138 s | 1.6 | 1.2 | 1.8 | 4.8 | – | – | – | – | – | – | – | – | – | – | – | – | – | –
COc1cc(C[C@@H](C)N)c(OC)cc1C | 78 | 14 s | 6.1 | 5.5 | 5.2 | 17.1 | 160 | 116 | 5.8 | 6.1 | 183 | 17.5 | 18 µM | 25 | 5.2 | 23 | 23 | 105 | 21 | 131
